# Assay results of several laboratories.
# Each line is one published result; the experiments were not run side by side.
# Cell line: HEK293
# Observed: cell growth or viability
SMILES,technique,tested at,time,quantity,result
COC(CNC1=CC2=NCCc3c[nH]c(c32)C1=O)c1c[nH]c2ccccc12 (stereo not drawn),MTT,,72 h,CC50,4 µM
Cc1ccc(Cn2cc(C(=O)NN)c(=O)c3cc(Oc4ccccc4)ccc32)cc1,resazurin,,48 h,CC50,> 20 µM
O=C(Nc1ccc(C(F)(F)F)cc1)c1cccc(C(F)(F)F)c1,resazurin,,48 h,CC50,9.25 µM
O=C1C(NCCc2c[nH]c3ccccc23)=CC2=NCCc3c[nH]c1c32,MTT,,72 h,CC50,3.1 µM
O=C(N/N=C/c1ccc([N+](=O)[O-])o1)c1cn(Cc2ccccc2)c2ccc([N+](=O)[O-])cc2c1=O,resazurin,,48 h,CC50,> 20 µM
O=C(Nc1ccc(C(F)(F)F)nn1)c1cccc(C(F)(F)F)c1,resazurin,,48 h,CC50,> 20 µM
COc1ccc2c(c1)c(=O)c(C(=O)NN)cn2Cc1ccccc1,resazurin,,48 h,CC50,> 20 µM
O=C(Nc1ccc([N+](=O)[O-])cc1)c1ccc(F)cc1,resazurin,,48 h,CC50,> 20 µM
CC(C)C[C@H](NC(=O)[C@H](Cc1ccccc1)NC(=O)c1cnccn1)B(O)O,resazurin,,48 h,CC50,0.008 µM
CCCc1cc(=O)oc2cc(OCc3cc(=O)c(O)co3)ccc12,CCK-8,36 µM,24 h,viability,94%
O=C1C=C2NCCc3c[nH]c(c32)C1=O,MTT,,72 h,CC50,50 µM
O=C(Nc1cccc([N+](=O)[O-])c1)c1ccccc1,resazurin,,48 h,CC50,> 20 µM
Cn1cc2c3c1C(=O)C(NCCc1ccc(O)cc1)=CC3=[N+](C)CC2,MTT,,72 h,CC50,0.23 µM
O=C(N/N=C/c1ccc([N+](=O)[O-])o1)c1cn(Cc2ccccc2)c2ccccc2c1=O,resazurin,,48 h,CC50,> 20 µM
O=C(Nc1cccc([N+](=O)[O-])c1)c1ccc(C(F)(F)F)cc1,resazurin,,48 h,CC50,> 20 µM
